# Screening results deposited in PubChem by several laboratories.
# bCat KO growth = beta-catenin-lacking colon tumor cell growth suppression | HCT116 beta-catenin knockout viability, CellTiter-Glo, 60 h; hits give low values | 1.5% of 140,000 active | viability, % at 10 µM;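 active = viability at or under a set limit, the compound median less 4 SD, cut at about 6% in these data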
# H69AR growth 86K = blocks growth of human H69AR lung tumor cells | 6% of 85,000 active | AID 598 | viability, % at 10 µM | H69AR lung tumor viability, ATP luminescence, 72 h; hits give low values;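 active = viability at or below 40%; inactive = viability above 40%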;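 note: multidrug resistant small cell line overexpressing MRP-1 efflux transporter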
# Lung fibro prol = blocks proliferation of human lung fibroblasts | 1.1% of 85,000 active | viability, % at 10 µM | LL 47 human lung fibroblast viability, ATP luminescence; hits give low values;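 active = viability at or below 50% in the single dose screen; inactive = viability above 50%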;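 note: compound exposure lasted 72 h before the ATP readout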
#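 Signal: luminescent ATP detection, CellTiter-Glo; assay system: LL 47 human lung fibroblasts; input: 1,150 cells/well; incubation: overnight cell rest, 72 h compound treatment at 37 °C; measure: % viability versus median cells-only luminescence; medium: IMEM growth medium with 15% fetal bovine serum; dosing: compound addition at 0.1% DMSO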
# HUVEC inhibit = inhibitors of human endothelial cell proliferation; HUVEC proliferation, CellTiter-Glo luminescence, 72 h; hits give low values; viability, % at 10 µM (by protocol); 1.1% of 86,000 active; AID 648;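 active = viability at or below 30%; inactive = viability above 30%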
# PTEN del growth = growth suppressors of cells with PTEN tumor suppressor deletion; HCT116 PTEN-null viability, CellTiter-Glo, 60 h; hits give low values; 1.2% of 140,000 active; AID 827; viability, % at 10 µM;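 active = viability at or below a set limit, 4 SD under the median of all tested compounds, cut at about 3.7% in these data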;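 note: PTEN knockout HCT116 line with beta catenin targeted HCT116 as companion control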
# Phagocyt inh = inhibitors of macrophage phagocytosis; AID 1029; inhibition, % at 5 µM; 0.07% of 110,000 active; J774A.1 macrophage IgG-bead phagocytosis, imaging;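 active = inhibition above the mean of the plate negative controls plus 5 SD, cut at about 13% in these data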;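 note: phagocytic index as fraction of beads internalized from green versus red external bead signal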
# A number is an active result; i = inactive; nt = not tested or not shown. This is one part of a sample in which hits are shown more often than they occur.
SMILES,bCat KO growth,H69AR growth 86K,Lung fibro prol,HUVEC inhibit,PTEN del growth,Phagocyt inh
CC[C@H](C)[C@@H](NC(=O)O[C@@H]1C(=O)c2cc(Br)ccc2O[C@H]1c1ccc2c(c1)OCO2)C(=O)OC,i,nt,nt,nt,i,nt
CCOc1ccc(CC(=O)Nc2c(C(N)=O)oc3ccc(Br)cc23)cc1OCC,i,37,i,i,i,i
O=C(c1ccccc1)c1cnc(Nc2ccccc2Cl)s1,i,nt,nt,nt,i,nt
COc1cc(C2C3CN(C)CC=C3C(C#N)=C(N)C2(C#N)C#N)ccc1OC(C)C (centres undefined),i,35,i,i,i,i
C=CCSc1nccc(-c2nn(-c3ccc(C)cc3)ccc2=O)n1,i,21,i,i,i,i
OC(COCCOc1ccc(Br)cc1)CN1CCCCC1 (centres undefined),i,nt,nt,nt,i,nt
O=C(NCCOc1ccccc1F)c1cc(F)c(F)cc1Cl,i,nt,nt,nt,i,i
Fc1ccc(Sc2nc(-c3ccccc3)nnc2C(F)(F)F)cc1,4.1,nt,nt,nt,2.1,i
O=C(CCNc1cccc(Cl)c1)c1ccco1,i,2.2,i,i,i,i
CC1CC(C)CN(CCCNC(=O)C2CCCN(c3nnc(N4CCCC4=O)s3)C2)C1 (centres undefined),i,i,i,i,i,nt
COC(=O)c1ccc(COc2ccccc2/C=C(\C#N)C(=O)Nc2c(C)cc(C)cc2C)cc1,1.4,nt,nt,nt,1.1,i
COc1ccc(C(C)(C)C)cc1NC(=O)Nc1ccc2c(c1)OCO2,i,21.8,i,i,i,nt
COc1ccc(-c2ccc(-c3noc(-c4ccccc4OC)n3)c(OC)n2)cc1,i,33.9,i,i,i,i
c1ccc(-n2nnnc2Sc2ncnc3sc4c(c23)CCCC4)cc1,4.5,nt,nt,nt,i,i
CSc1cnc2c(N)nc(N(C)C)nc2n1,i,nt,nt,nt,i,i
CCOc1ccc(CCn2c(-c3ccco3)nc3ccccc3c2=O)cc1OCC,i,32,i,i,i,i
O=C1CCCCCCC1Sc1ccccc1[N+](=O)[O-] (centres undefined),i,nt,nt,nt,i,i
Cc1cc(C)n2nc(CC(=O)NCc3ccccc3Cl)nc2n1,i,nt,nt,nt,i,i
O=C(CSc1nc2ccc(NC(=O)CSc3nnnn3Cc3ccccc3)cc2s1)Nc1ccccc1,i,i,i,i,i,nt
Cc1ccc(C(C)C)c(Oc2nnnn2-c2ccccc2)c1,i,30.2,i,i,i,i
Cc1cc(/C=N/n2cnnc2)c(C)n1-c1ccc(OCc2ccc(Cl)cc2)cc1,5.3,5.8,i,i,i,i
Cc1cccc(C)c1NC(=O)CSCC(=O)O,i,i,i,i,i,i
Cc1ccc(-c2nnn(CC(=O)N(CC(=O)NC3CCCC3)c3ccc(F)c(Cl)c3)n2)o1,i,7.8,i,i,i,nt
CCCCCCc1nc2ccccc2c(=O)n1NC(=O)c1c(O)c2c(n(CC(C)C)c1=O)CCCC2,i,i,i,i,i,i
COCCCN(C(=O)c1ccco1)c1nc(-c2cc(OC)ccc2OC)cs1,i,i,i,i,i,i
SMILES,bCat KO growth,H69AR growth 86K,Lung fibro prol,HUVEC inhibit,PTEN del growth,Phagocyt inh
CCOc1ccc(-n2c(SCC(=O)Nc3cc(C)on3)nnc2-c2c[nH]c3ccccc23)cc1,i,27,i,i,i,i
CSc1nccc(-c2nn(-c3ccc(C)cc3)ccc2=O)n1,i,24,i,i,i,i
Cc1nc(N2CCOCC2)nc(OCCN2CCOCC2)c1[N+](=O)[O-],i,nt,nt,nt,i,i
CCOC(=O)C(=Cc1cc(=O)c(OC)co1)C(=O)OCC,1.9,nt,nt,nt,1.4,i
COc1ccc2c(Cl)c(C(=O)N/N=C/c3ccc4c(c3)OCO4)sc2c1,i,nt,nt,nt,i,nt
Cc1ccc(-c2nnn(CC(=O)N(CC(=O)NC3CCCCC3)c3ccc(F)c(Cl)c3)n2)o1,i,8.3,39.8,i,i,nt
Cc1ccccc1-c1nnc(Cc2ccccc2)o1,i,nt,nt,nt,i,nt
CCOC(=O)Cn1c2ccc(OC)cc2c2nc3ccccc3nc21,i,24,i,i,i,i
COc1cccc(C2c3c(oc4ccc(Cl)cc4c3=O)C(=O)N2c2cc(C)on2)c1OC (centres undefined),2.8,6.6,i,i,i,i
CCOC(=O)c1cc(C)sc1/N=C/C1=C(O)CCCC1=O,i,nt,nt,nt,i,i
O=C1COc2ccc(C(=O)CSc3nnc(Cc4cccs4)n3-c3ccc(Cl)cc3)cc2N1,i,27,i,i,i,nt
c1cc2ccc3ccc(CN4CCOCC4)c4ccc(c1)c2c34,i,i,i,i,i,nt
COC(=O)c1c(-c2ccccc2)csc1NC(=O)c1c(-c2ccccc2)noc1C,i,nt,nt,nt,i,i
Cc1ccc(S(=O)(=O)c2nc(-c3ccc(F)cc3)oc2SCC(=O)NCC2CCCO2)cc1 (centres undefined),i,28.5,i,i,i,nt
Cc1ccc(Cl)c(NC(=O)COC(=O)c2ccccc2C(=O)c2ccc(Cl)c([N+](=O)[O-])c2)c1Cl,2.1,nt,nt,nt,2.0,i
COc1ccc(CNCCC(c2ccc(OC(C)C)cc2)C(C)C)cc1OC (centres undefined),1.2,nt,nt,nt,1.3,nt
Cc1cc(NC(=O)C2C3C(=O)N(CCC(C)C)C(C(=O)NCc4ccccc4)C34C=CC2(C)O4)no1 (centres undefined),i,i,i,i,i,i
Cc1nnc(Sc2nc3ccccc3o2)c2ccccc12,i,6.8,i,i,i,i
COc1ccc(C(=O)c2no[n+]([O-])c2C(=O)c2ccc(OC)cc2)cc1,i,nt,nt,nt,i,i
COc1ccc(C(C)=O)c(Oc2nc(CN3CCOCC3)nc3scc(-c4cccs4)c23)c1,i,i,i,i,i,i
CCc1ccccc1NC(=O)C(CC)Sc1nc2cc3c(cc2c(=O)n1Cc1ccco1)OCO3 (centres undefined),i,6.3,i,i,i,i
COc1cc(C(=O)Nc2sc3c(c2C#N)CCN(C(C)=O)C3)cc(OC)c1OC,i,23.0,i,i,i,i
O=C(c1cc(C2CC2)on1)N1CCN(c2ccc(F)cc2)CC1,i,nt,nt,nt,i,i
COc1ccc2cc(-c3cc(C(=O)OCC(=O)NC4CCS(=O)(=O)C4)c4ccccc4n3)ccc2c1 (centres undefined),i,nt,nt,nt,i,i
COc1ccc(C2=CC(c3c(C)nn(-c4ccccc4)c3Cl)n3nnnc3N2)cc1OC (centres undefined),i,24,i,i,i,i
SMILES,bCat KO growth,H69AR growth 86K,Lung fibro prol,HUVEC inhibit,PTEN del growth,Phagocyt inh
CC(C)(C)NC(=O)Cn1c(-c2nonc2N)nc2ccccc21,i,i,i,i,i,i
O=C(Nc1ccc(Cl)c(Cl)c1)Nc1nnc(CC2=CCCCC2)s1,i,nt,nt,nt,i,i
COc1ccccc1-c1noc(CCC(=O)Nc2ccccc2Cl)n1,i,i,i,i,i,i
O=C(c1ccc(S(=O)(=O)c2ccccc2Cl)c([N+](=O)[O-])c1)N1CCN(Cc2ccccc2)CC1,4.9,nt,nt,nt,i,i
CC(=NCCN1CCN(C(=S)Nc2ccccc2)CC1)C1=C(O)CC(C)(C)CC1=O,i,nt,nt,nt,i,i
CCOC(=O)C(C)CC(C)C(=O)N1CCOCCOCCN(C(=O)C(C)CC(C)C(=O)OCC)CCOCC1 (centres undefined),i,i,i,i,i,nt
CCN1C(=O)C(O)(CC(=O)c2ccccn2)c2ccccc21 (centres undefined),i,i,i,i,i,i
CC1Cc2ccccc2N1C(=O)c1ccnc(C(C)(C)C)c1 (centres undefined),i,i,i,i,i,i
COC(=O)/C(=C\Nc1ccc(Cl)cc1Cl)NC(=O)c1ccc(Cl)cc1Cl,i,21,i,27,i,i
